Experimental data as given in PubChem BioAssay AID688 (PCMD, 2007).
About 250 (0.93%) of roughly 27,000 compounds were called active.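 How the source made its calls: active means mutant luminescence inhibited past about 50% while wild type luminescence and mutant growth stay under set limits (limit read from the data); inconclusive means mutant versus wild type luminescence inhibition gap past a set limit; inactive means the rest.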 The entries come from a sample that favours actives as a whole.

Experiment: mutant yeast GCN4 reporter luminescence inhibitors – S. cerevisiae, eIF2B-epsilon R284H, Beta-Glo luminescence, primary screen (AID 688)
Settings: GCN4-lacZ luminescence; growth inhibition: measured here: mutant yeast growth, toxicity, concentration not given here; inhibition: stronger effect = higher value, screened at 25 µM (by protocol)
In short: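 Times: 16 h growth with compound at 30 °C, 90 min Beta-Glo step; Assay system: yeast eIF2B-epsilon R284H mutant carrying GCN4–beta-galactosidase fusion; Measure: % inhibition of reporter signal and growth versus controls; Dosing: one concentration, 25 µM, 0.25% DMSO; Buffer or medium: YPD yeast growth medium; Measured by: Beta-Glo luminescence plus absorbance at 595 nm.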

SMILES	growth inhibition	inhibition
CCc1c(-c2ccccc2)nc(N)c(C#N)c1-c1cccs1	-19.1%	15.9% (inactive)
CCCNC(=O)NCc1ccc(N2CCCC2=O)cc1	12.5%	10.8% (inactive)
CC1(C)Cc2c(sc3nc(SCC(=O)NCc4ccccc4)n(-c4ccccc4)c(=O)c23)CS1	-11.9%	-11% (inactive)
CC(C)C(NC(=O)c1ccc(Cl)cc1)C(=O)O (centres undefined)	16.2%	27.4% (inactive)
O=C(CCCn1c(=O)oc2ccccc21)Nc1cccnc1	-21.7%	22.3% (inactive)
Cc1[nH][nH]c(=O)c1N=Nc1ccccc1	8.33%	28.6% (inactive)
CCn1c(=O)cc(O)c2ccccc21	11.1%	2.94% (inactive)
CCCCOc1ccc(NC(=O)CSCC(=O)OCC)cc1		25% (inactive)
Cc1nn(C)cc1CNC(=O)Nc1ccc(Cl)cc1	-18.2%	-9.58% (inactive)
Cc1cc2nnc(SCC(=O)N3CCN(c4ccccc4)CC3)n2c(N)n1	-13.6%	24.8% (inactive)
Cc1cccc(NC(=O)C2CC(=O)OC23CCCC3)c1 (centres undefined)	11.5%	-11.9% (inactive)
O=C(Nc1ccc(S(=O)(=O)N2CCCC2)cc1Cl)C1=COCCO1	-13.8%	17.1% (inactive)
CCOC(=O)c1c(N)sc(C(C)=O)c1C	19.1%	2.16% (inactive)
CCOc1ccccc1N=C1NC(=O)CS1		-14.3% (inactive)
CCCCCCc1cc2cc(-c3nnc(-c4cccc(OC)c4)o3)c(=O)oc2cc1O		-37.6% (inactive)
O=C(O)CSCC(=O)Nc1cccc(C(F)(F)F)c1	12.1%	21.9% (inactive)
CCOc1ccc(NC(=O)CN(C)CC(=O)Nc2cccc(Cl)c2C)cc1OCC	-23.8%	30.2% (inactive)
CC(C)n1c(-c2cccs2)nc2ccccc21	14.7%	15% (inactive)
CCNC(=O)CN(c1ccc(C)cc1)S(=O)(=O)c1ccc(SC)cc1	13.8%	-15% (inactive)
CCOc1ccc(C(=O)NC(C(=O)NCc2ccccn2)C(C)C)cc1 (centres undefined)	-4.76%	-9.95% (inactive)
CC1(C)CC(=O)C=C(NCCCNC2CCCCC2)C1	8.06%	53.4% (active)
Cc1noc(NS(=O)(=O)c2ccc(NC(=O)C34CCC(CC3)C4)cc2)c1C	2.7%	-23.3% (inactive)
Cc1ccc(C(=O)N/N=C/c2sc(=O)n(Cc3cccc(C(=O)O)c3)c2Cl)cc1	-9.52%	18.2% (inactive)
CC(=O)Nc1ccc(S(=O)(=O)N2CCN(C3CCCCCCC3)CC2)cc1	9.09%	-9.55% (inactive)
Cn1c(SCC(=O)C(C)(C)C)nnc1-c1ccccn1	12.8%	20.3% (inactive)
O=C(CSc1nnc(-c2ccccn2)n1-c1ccccc1)Nc1ccc2c(c1)OCO2	-57.1%	55.6% (active)
